Reference: ChEMBL document CHEMBL3091313, “Amino acids derived benzoxazepines: design, synthesis and antitumor activity” (Bioorg Med Chem Lett, 2013)

Tests used:
MCF7 [1] = assay: Antiproliferative activity against human MCF7 cells after 24 hrs by MTT assay; assay type: functional, cell-based; details: MCF7, 24 h
Method in brief: (§1)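 MCF-7 (ER+ve) and MDA-MB-231 (ER-ve) breast cancer cells were exposed to compound or vehicle. Viability was read by MTT and expressed as % cell death versus vehicle, with 4-hydroxytamoxifen as positive control. IC50 came from three independent experiments, each in triplicate.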

MDA-MB-231 [2] = assay: Antiproliferative activity against human MDA-MB-231 cells after 24 hrs by MTT assay; assay type: functional, cell-based; details: MDA-MB-231, 24 h; method in brief: as §1
MDA-MB-231 [3] = assay: Antiproliferative activity against human MDA-MB-231 cells after 72 hrs by MTT assay; assay type: functional, cell-based; details: MDA-MB-231, 72 h; method in brief: as §1
MCF7 [4] = assay: Antiproliferative activity against human MCF7 cells after 72 hrs by MTT assay; assay type: functional, cell-based; details: MCF7, 72 h; method in brief: as §1
MCF7 [5] = assay: Antiproliferative activity against human MCF7 cells after 48 hrs by MTT assay; assay type: functional, cell-based; details: MCF7, 48 h; method in brief: as §1
MDA-MB-231 [6] = assay: Antiproliferative activity against human MDA-MB-231 cells after 48 hrs by MTT assay; assay type: functional, cell-based; details: MDA-MB-231, 48 h; method in brief: as §1
[7] = Safety index, ratio of IC50 for HEK293 cells to IC50 for human MCF7 cells; assay type: toxicity, cell-based; details: HEK293 cells versus MCF7 cells, read-out: Ratio IC50
Method in brief: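 Cell death was assessed by MTT assay after 72 h exposure. The ratio was calculated as the HEK-293 IC50 divided by the MCF-7 EC50.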

HEK293 = assay: Cytotoxicity against HEK293 cells after 24 hrs by MTT assay; assay type: cell-based; details: Homo sapiens, HEK293, 72 h; in the assay text read “after 72 hrs” for “after 24 hrs”

CCC(=C(c1ccc(O)cc1)c1ccc(OCCN(C)C)cc1)c1ccccc1
IC50 (MCF7 [1]): 7.2 µM
IC50 (MDA-MB-231 [2]): 10.4 µM

COc1cccc2c1OC[C@H](Cc1ccc(OCCN(C)C)cc1)N(S(=O)(=O)c1ccc(C)cc1)C2
IC50 (MCF7 [1]): > 20 µM
IC50 (MDA-MB-231 [2]): > 20 µM

COc1ccc2c(c1)OC[C@H](Cc1ccc(O)cc1)N(S(=O)(=O)c1ccc(C)cc1)C2
IC50 (MCF7 [1]): > 20 µM
IC50 (MDA-MB-231 [2]): > 20 µM

COc1ccc(C[C@H]2COc3ccccc3CN2Cc2ccc(OCCN(C)C)cc2)cc1
IC50 (MCF7 [1]): > 20 µM
IC50 (MDA-MB-231 [2]): > 20 µM

COc1ccc(C[C@H]2COc3ccccc3CN2Cc2ccc(OCCN3CCCC3)cc2)cc1
IC50 (MCF7 [1]): 12.5 µM
IC50 (MDA-MB-231 [2]): 15.7 µM

Cc1ccc(S(=O)(=O)N2Cc3ccccc3OC[C@@H]2Cc2ccc(OCCN3CCCCC3)cc2)cc1
IC50 (MCF7 [1]): 9.62 µM
IC50 (MDA-MB-231 [3]): 4.2 µM
IC50 (MCF7 [4]): 3.23 µM
IC50 (MDA-MB-231 [2]): 10.2 µM
IC50 (MCF7 [5]): 4.31 µM
IC50 (MDA-MB-231 [6]): 5.12 µM

COc1ccc(C[C@H]2COc3ccccc3CN2)cc1
IC50 (MCF7 [1]): > 20 µM
IC50 (MDA-MB-231 [2]): > 20 µM

CCN(CC)CCOc1ccc(CN2Cc3ccccc3OC[C@@H]2Cc2ccc(OC)cc2)cc1
IC50 (MCF7 [1]): 14.5 µM
IC50 (MDA-MB-231 [2]): 18.6 µM

COc1ccc2c(c1)CN(S(=O)(=O)c1ccc(C)cc1)[C@@H](CC(C)C)CO2
IC50 (MCF7 [1]): > 20 µM
IC50 (MDA-MB-231 [2]): > 20 µM

COc1ccc2c(c1)CN(S(=O)(=O)c1ccc(C)cc1)[C@@H](Cc1c[nH]c3ccccc13)CO2
IC50 (MCF7 [1]): > 20 µM
IC50 (MDA-MB-231 [2]): > 20 µM

COc1ccc(C[C@H]2COc3ccccc3CN2C(=O)OC(C)(C)C)cc1
IC50 (MCF7 [1]): > 20 µM
IC50 (MDA-MB-231 [2]): > 20 µM

Cc1ccc(S(=O)(=O)N2Cc3ccccc3OCC2Cc2ccc(O)cc2)cc1 (stereo not drawn)
selectivity ratio [7]: 3
IC50 (MCF7 [4]): 10 µM
IC50 (HEK293): 30 µM

COc1ccc(C[C@H]2COc3ccccc3CN2Cc2ccc(O)cc2)cc1
IC50 (MCF7 [1]): 10.3 µM
IC50 (MDA-MB-231 [2]): 13.2 µM

COc1ccc(C[C@H]2COc3ccccc3CN2Cc2ccc(OCCN3CCCCC3)cc2)cc1
IC50 (MCF7 [1]): > 20 µM
IC50 (MDA-MB-231 [2]): > 20 µM

COc1ccc(C[C@H]2COc3ccccc3CN2Cc2ccc(OCCN3CCCCCC3)cc2)cc1
IC50 (MCF7 [1]): > 20 µM
IC50 (MDA-MB-231 [2]): > 20 µM

COc1cccc2c1OC[C@H](Cc1ccc(OCCN3CCOCC3)cc1)N(S(=O)(=O)c1ccc(C)cc1)C2
IC50 (MCF7 [1]): > 20 µM
IC50 (MDA-MB-231 [2]): > 20 µM

COc1cccc2c1OC[C@H](Cc1ccc(OCCN3CCCCCC3)cc1)N(S(=O)(=O)c1ccc(C)cc1)C2
IC50 (MCF7 [1]): > 20 µM
IC50 (MDA-MB-231 [2]): > 20 µM

CCN(CC)CCOc1ccc(C[C@H]2COc3c(cccc3OC)CN2S(=O)(=O)c2ccc(C)cc2)cc1
IC50 (MCF7 [1]): > 20 µM
IC50 (MDA-MB-231 [2]): > 20 µM

COc1cccc2c1OC[C@H](Cc1ccc(OCCN3CCCC3)cc1)N(S(=O)(=O)c1ccc(C)cc1)C2
IC50 (MCF7 [1]): > 20 µM
IC50 (MDA-MB-231 [2]): > 20 µM
